In brackets after ≈: the same amount, converted by molar mass.
Legend:
[1] = system: BT-474; experiment: Cytotoxicity against human BT-474 cells; type: functional
How it was run: (§1)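 BT-474 breast cancer cells and nontumorigenic HMECs treated 48 h with concentrations up to 30 μM. CC50 derived from concentration–response viability plots. Values >30 μM assigned when viability fell by less than 50% of vehicle at 30 μM. Mean ± SEM, n ≥ 3.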

[2] = Metabolic stability in mouse liver microsomes assessed as half life preincubated for 15 mins followed by NADPH addition and measured after 1 to 2 hrs by LC-MS/MS analysis; type: ADME, Microsome; conditions: time 75-135 min; for t1/2: microsomes; for half-life: liver microsomes
How it was run: (§2)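 Microsomal stability assessed in mouse, human, rat or dog liver microsomes with NADPH cofactor. Half-life and percent parent remaining at 60 and 120 min reported. Mean of at least two independent experiments, each in two technical replicates.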

[3] = Aqueous kinetic solubility of the compound in PBS at pH 7.4 at 250 uM incubated for 24 hrs by UPLC/MS analysis; type: physicochemical; conditions: read-out: Kinetic_solubility
How it was run: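 Kinetic solubility measured in phosphate-buffered saline, pH 7.4. Mean of at least two independent experiments, each run in two technical replicates.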

[4] = Metabolic stability in mouse liver microsomes assessed as parent compound remaining preincubated for 15 mins followed by NADPH addition and measured after 2 hrs by LC-MS/MS analysis; type: ADME, Microsome; conditions: time 135 min, read-out: Stability; how it was run: as §2
[5] = Metabolic stability in mouse liver microsomes assessed as parent compound remaining preincubated for 15 mins followed by NADPH addition and measured after 1 hr by LC-MS/MS analysis; type: ADME, Microsome; conditions: time 75 min, read-out: Stability; how it was run: as §2
[6] = system: HMEC; experiment: (§3) Cytotoxicity against HMECs; type: toxicity, cell-based; conditions: human, hmec; how it was run: as §1
[7] = Metabolic stability in mouse liver microsomes assessed as half-life preincubated for 15 mins followed by UDPGA addition and measured after 2 hrs by LC-MS/MS analysis
[8] = Metabolic stability in human liver microsomes assessed as parent compound remaining preincubated for 15 mins followed by UDPGA addition and measured after 2 hrs by LC-MS/MS analysis; type: ADME, Microsome; conditions: time 135 min, read-out: Stability
How it was run: (§4)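 Mouse and human liver microsomes incubated with UDPGA cofactor. Half-life and percent parent remaining at 120 min reported. Mean of at least two independent experiments, each in two technical replicates.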

[9] = Metabolic stability in mouse liver microsomes assessed as half life preincubated for 15 mins followed by UDPGA addition and measured after 2 hrs by LC-MS/MS analysis; type: ADME, Microsome; conditions: time 135 min; how it was run: as §4
[10] = Metabolic stability in human liver microsomes assessed as half life preincubated for 15 mins followed by NADPH addition and measured after 1 to 2 hrs by LC-MS/MS analysis; type: ADME, Microsome; conditions: time 75-135 min; for half-life: liver microsomes; how it was run: as §2
[11] = Metabolic stability in human liver microsomes assessed as parent compound remaining preincubated for 15 mins followed by NADPH addition and measured after 1 hr by LC-MS/MS analysis; type: ADME, Microsome; conditions: time 75 min, read-out: Stability; how it was run: as §2
[12] = Metabolic stability in human liver microsomes assessed as percent compound remaining preincubated for 15 mins followed by UDPGA addition and measured after 2 hrs by LC-MS/MS analysis
[13] = Metabolic stability in human liver microsomes assessed as parent compound remaining preincubated for 15 mins followed by NADPH addition and measured after 2 hrs by LC-MS/MS analysis; type: ADME, Microsome; conditions: time 135 min, read-out: Stability; how it was run: as §2
[14] = as §3; type: toxicity, cell-based, HMEC; conditions: human, HMEC cells; how it was run: as §1
[15] = Metabolic stability in rat liver microsomes assessed as half life preincubated for 15 mins followed by NADPH addition and measured after 1 to 2 hrs by LC-MS/MS analysis; type: ADME, Microsome; conditions: liver microsomes, time 75-135 min; how it was run: as §2
[16] = Metabolic stability in rat liver microsomes assessed as parent compound remaining preincubated for 15 mins followed by NADPH addition and measured after 1 to 2 hrs by LC-MS/MS analysis; type: ADME, Microsome; conditions: time 75-135 min; how it was run: as §2
[17] = Metabolic stability in dog liver microsomes assessed as half life preincubated for 15 mins followed by NADPH addition and measured after 1 to 2 hrs by LC-MS/MS analysis; type: ADME, Canis lupus familiaris, Microsome; conditions: microsomes, time 75-135 min; how it was run: as §2

t1/2 [2] [h] | solubility kinetic at 24 h, 250 µM [3] [µM] | remaining at 2 h [4] [%] | remaining at 1 h [5] [%] | half-life [2] [h] | t1/2 at 2 h [7] [h] | remaining at 2 h [8] [%] | half-life [9] [h] | half-life [10] [h] | remaining at 1 h [11] [%] | percent compound remaining at 2 h [12] [%] | remaining at 2 h [13] [%] | t1/2 ([10]; microsomes) [h] | half-life [15] [h] | Stability [16] [%] | t1/2 [17] [h] | Structure (SMILES) | CC50 [1] [µM] | CC50 [6] [µM] | CC50 [14] [µM]
0.933 | 216 (≈ 89.6 µg/mL) | 29 | 51 | – | – | – | – | – | – | – | – | – | – | – | – | CN1CCC(Cc2cc(CNC3(c4ccc(F)cc4)CCCC3)ccc2Cl)CC1 | 2.34 | 15.4 | –
– | 249 (≈ 103 µg/mL) | – | 53 | > 1 | – | – | – | – | – | – | – | – | – | – | – | CN1CCC(Cc2cccc(CNC3(c4ccc(F)c(Cl)c4)CCCC3)c2)CC1 | 3.61 | 21.9 | –
1.52 | > 250 | 39 | 60 | – | > 2 | 95 | > 2 | > 2 | 84 | 95 | 71 | – | – | – | – | CN1CCC(Cc2cc(CNC3(c4ccc(F)cc4)CCCC3)ccc2F)CC1 | 5.89 | – | > 30
1.17 | 245 (≈ 97.6 µg/mL) | 31 | 56 | – | > 2 | > 95 | > 2 | > 2 | 75 | – | 53 | – | – | – | – | CN1CCC(Cc2cccc(CNC3(c4ccc(F)c(F)c4)CCCC3)c2)CC1 | 5.1 | – | > 30
– | > 250 | – | 63 | > 1 | – | – | – | – | – | – | – | – | – | – | – | CN1CC(Cc2cccc(CNC3(c4ccc(F)cc4)CCCC3)c2)C1 | 13.4 | – | > 30
– | > 250 | 63 | 80 | > 2 | > 2 | > 95 | > 2 | > 2 | 84 | 95 | 71 | – | – | – | – | CN1CCC(Cc2cccc(CNC3(c4ccc(F)c(O)c4)CCCC3)c2)CC1 | 11.7 | – | > 30
0.183 | 220 (≈ 91.3 µg/mL) | – | – | – | – | – | – | – | – | – | – | – | – | – | – | CN1CCC(Cc2cccc(CNC3(c4ccc(F)cc4Cl)CCCC3)c2)CC1 | 4.25 | 21 | –
– | 41 (≈ 17.1 µg/mL) | – | – | < 0.0833 | – | – | – | – | – | – | – | – | – | – | – | CN1CCC(Cc2cccc(CNC3(c4ccc(F)cc4)CCCC3)c2)C(F)(F)C1 (racemic) | 21.9 | – | > 30
– | 209 (≈ 83.3 µg/mL) | 5 | 19 | < 0.5 | – | – | – | – | – | – | – | – | – | – | – | CN1CCC(Cc2cccc(CNC3(c4ccc(F)cc4F)CCCC3)c2)CC1 | 7.83 | – | > 30
1.63 | 247 (≈ 101 µg/mL) | 42 | 64 | – | > 2 | > 95 | > 2 | – | 70 | – | 50 | 1.53 | – | – | – | COc1cc(F)ccc1C1(NCc2cccc(CC3CCN(C)CC3)c2)CCCC1 | 6.99 | – | > 30
1.33 | 228 (≈ 95 µg/mL) | 34 | 58 | – | > 2 | 95 | > 2 | > 2 | 76 | 95 | 52 | – | – | – | – | CN1CCC(Cc2cc(CNC3(c4ccc(F)cc4)CCCC3)c(F)cc2F)CC1 | 3.11 | 20.4 | –
– | 239 (≈ 97.7 µg/mL) | – | 58 | > 1 | – | – | – | – | – | – | – | – | – | – | – | CN1CCC(Cc2cccc(CNC3(c4ccc(F)cc4)CCCC3)c2)CC1(C)C (racemic) | 6.46 | – | > 30
1.92 | 232 (≈ 91.1 µg/mL) | 49 | 70 | – | > 2 | 95 | > 2 | > 2 | 82 | – | 66 | – | > 1 | 64 | 0.883 | CN1CC2(CC(Cc3cccc(CNC4(c5ccc(F)cc5)CCCC4)c3)C2)C1 | 4.83 | – | > 30
1.25 | 226 (≈ 92.8 µg/mL) | 32 | 56 | – | – | – | – | > 2 | 84 | – | 65 | – | – | – | – | CN1CC2(CC(Cc3cccc(CNC4(c5ccc(F)c(F)c5)CCCC4)c3)C2)C1 | 2.99 | 14.8 | –
1.15 | > 250 | 31 | 55 | – | > 2 | 95 | > 2 | > 2 | 75 | – | 58 | – | – | – | – | COc1cc(F)ccc1C1(NCc2ccc(F)c(CC3CCN(C)CC3)c2)CCCC1 | 6.88 | – | > 30
1.45 | > 250 | 43 | 61 | – | > 2 | 95 | > 2 | > 2 | 83 | 95 | 63 | – | – | – | – | CN1CCC(Cc2cc(CNC3(c4ccc(F)cc4)CCCC3)ccc2O)CC1 | 5.1 | – | > 30
1.37 | 246 (≈ 97.6 µg/mL) | – | – | – | > 2 | 95 | > 2 | > 2 | 74 | 95 | 54 | – | – | – | – | CN1CCC(Cc2ccc(O)c(CNC3(c4ccc(F)cc4)CCCC3)c2)CC1 | 7.03 | – | > 30
0.7 | 27 (≈ 10.7 µg/mL) | 13 | 34 | – | > 2 | > 95 | > 2 | – | – | – | – | – | – | – | – | CN1CCC(Cc2cccc(CNC3(c4ccc(F)cc4O)CCCC3)c2)CC1 | > 30 | – | > 30
0.967 | 231 (≈ 96.2 µg/mL) | 21 | 48 | – | – | – | – | > 2 | 77 | – | 56 | – | – | – | – | CN1CCC(Cc2cc(CNC3(c4ccc(F)c(F)c4)CCCC3)ccc2F)CC1 | 3.52 | – | > 30
1.52 | 219 (≈ 89.9 µg/mL) | 40 | 62 | – | > 2 | > 95 | > 2 | > 2 | 80 | – | 55 | – | – | – | – | COc1cc(C2(NCc3cccc(CC4CCN(C)CC4)c3)CCCC2)ccc1F | 3.65 | – | > 30
1.78 | 246 (≈ 98 µg/mL) | 46 | 68 | – | > 2 | 95 | > 2 | > 2 | 75 | 95 | 53 | – | – | – | – | CN1CCC(Cc2ccc(F)c(CNC3(c4ccc(F)cc4)CCCC3)c2)CC1 | 5.45 | – | > 30
– | 248 (≈ 90.9 µg/mL) | 71 | 85 | > 2 | > 2 | 95 | > 2 | > 2 | 80 | 95 | 62 | – | – | – | – | Fc1ccc(C2(NCc3cccc(CC4CCNCC4)c3)CCCC2)cc1 | 2.74 | – | > 30

Source: ChEMBL document CHEMBL5344432, “Identification of a Dual Autophagy and REV-ERB Inhibitor with in Vivo Anticancer Efficacy” (J Med Chem, 2024)
